Measurements reported in the RNAGym collection of RNA variant scans (doi:10.1101/gad.245936.114).
This sample holds only a part of the variants without activity.

B1: tRNA (parent)
chain: CUCUCGGUAGCCAAGUUGGUUUAAGGCGCAAGACUUUAAUUUAUCACUACGAAAUCUUGAGAUCGGGCGUUCGACUCGCCCCCGGGAGAUUUUUUCCUCGAGCAA

Variants of: B1
Experiment: nonsense suppression (GFP-seq) (ratio to wild type); higher = more function; SUP4oc tRNA, yeast GFP reporter sort-seq
Outline: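 Sorted GFP/RFP bins of yeast were each Illumina-sequenced with a phred ≥30 cutoff; the cells held a genome-integrated ochre-suppressor tRNA variant from a library with ~3% random mutations, a galactose-driven GFP ochre reporter, and RFP. Culture was in raffinose/galactose medium containing 80 mg/L adenine. Nonsense suppression, termed GFPSEQ, is the median GFP/RFP of the bins weighted by each variant's estimated cell share per bin, relative to the unmutated parent tRNA, for variants reaching ≥100 reads and ≥30 cells.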

Variant	nonsense suppression
CUCUCGGUAGCCAAGUUGGUUUAAGGCGCACGACUUUAAUUUAUCACUACGAAAUCAUGAGAUCGGGCGUUCGACUCGCCCCCGGGAGAUUUUUUCCUCGAGCAA [A31C U57A]	0.219
CUCUCGGUAGCCAAGUUGGUUUAAGGCGCAACACUUUAAUUUAUCACUACGAAAUCUUGAGAUCGGGCGUUCGACACGCCCCCGGGAGAUUUUUUCCUCGAGCAA [G32C U76A]	≤ 0.026
CUCUCGGUAGCCAAGUUGGUGUAAGGCGCAAGACUUUAAUUUAUCACUACGAAAUCUUGAGAACGGGCGUUCGACUCGCCCCCGGGAGAUUUUUUCCUCGAGCAA [U21G U63A]	0.636
CUCUCGUUAGCCAAGUUGGUUUAAGGCGCAAGACUUUAAUUUAUCACUACGAAAUCUUGAGAUCGGGCGUUCGACUCGCCCCCGGGUGAUUUUUUCCUCGAGCAA [G7U A87U]	≤ 0.026
CUCUCGGUAGCCAAGUUGGUUUAAGGCGCAAGACUUUAAUUUAUCACUACGAAAUCUUGAGAUCGGGCGUUCGACUCGCCCACUGGAGAUUUUUUCCUCGAGCAA [C82A G84U]	≤ 0.026
UUCUCGGUAGCCAAGUUAGUUUAAGGCGCAAGACUUUAAUUUAUCACUACGAAAUCUUGAGAUCGGGCGUUCGACUCGCCCCCGGGAGAUUUUUUCCUCGAGCAA [C1U G18A]	≤ 0.026
CUUUCGGUAGCCAAGUUGGUUUAAGGCGCAAGACUUUAAUUUAUCACUACGAAAUCUUGAGAUCGGGCGUUCGACUGGCCCCCGGGAGAUUUUUUCCUCGAGCAA [C3U C77G]	0.0323
CUCUAGUUAGCCAAGUCGGUUUAAGGCGCAAGACUUUAAUUUAUCACUACGAAAUCUUGAGAUCGGGCGUUCGACUCGCCCCCGGGAGAUUUUUUCCUCGAGCAA [C5A G7U U17C]	≤ 0.026
CUCUCGGUAGCCAAGUUGGUUUAAGGCGCAAGACUUUAAUUUAUCACUACGAAAUCUUGAGAUCGGGCGUUCGACUCGCCACCGGGAGCUUUUUUCCUCGAGCAA [C81A A89C]	≤ 0.026
UUCUCGGUAGCGAAGUUGGUUUAAGGCGCAAGACUUUAAUUUAUCACUACGAAAUCUUGAGAUCGGGCGUUCGACUCGCCCCCGGGAGAUUUUUUCCUCGAGCAA [C1U C12G]	0.327
CUCUCGGUAGCCGAGUUGGUUUAAGGCGCAAGUCUUUAAUUUAUCACUACGAAAUCAUGAGAUCGGGCGUUCGACUCGCCCCCGGGAGAUUUUUUCCUCGAGCAA [A13G A33U U57A]	≤ 0.026
CUCUCGGUAGCCAAGUUGGUUUACGGCGCAAGACUUUAAUUUAUCACUACGAAAUCUUGAGAUCGGGCGUUCGACUCGCCCCCGGGAAAUUUUUUCCUCGAGCAA [A24C G88A]	0.0453
CUCUCGGUAGCCCAGUUGGUUUAAGGCGCAAGACUUUAAUUUAUCACUACGAAAUCUUGAGAUCGGGCGUUCGAUUCGCCCCCGUGAGAUUUUUUCCUCGAGCAA [A13C C75U G85U]	0.333
CUCUCGGUAGCCAAGCUGGUUUAAGGUGCAAGACUUUAAUUUAUCACUACGAAAUCUUGAGAUCGGGCGUUCGACUCGCCCCCGGGAGAUUUUUUCCUCGAGCAA [U16C C27U]	0.137
CUCUCGGUAGCCAAGUUGGUUUAAGGCGCAAGACUUUAAUUUAUCACUACGAAAUCUUUAGAUCGGGCGUUCGCCUCGCCCUCGGGAGAUUUUUUCCUCGAGCAA [G59U A74C C82U]	≤ 0.026
CUCUCGGUAGCCAAGUUGGUUUAAGGCGCAAGACUUUAAUUUAUCACUACGAAAUCUUGAGGUCGGGCGUUCGAGUCGCCCCCGGGAGAUUUUUUCCUCGAGCAA [A62G C75G]	0.205
CUCUCGGUAGCCAAGGUGGUCUAAGGCGCAAGACUUUAAUUUAUCACUACGAAAUCUUGAGAUCGGGCGUUCGACUCGCCCCCGGGAGAUUUUUUCCUCGAGCAA [U16G U21C]	0.905
CUCUCGGUAGCCAAGUUGGUUUAAGGCGCAAGACUUUAAUUUAUCACUACGAAAUCUUGAGAUGGGGCGUUUGACUCGCCCCCGGGAGAUUUUUUCCUCGAGCAA [C64G C72U]	≤ 0.026
GUCUCGGUAGCCAAGUUGGUUUAAGGCGCAUGACUUUAAUUUAUCACUACGAAAUCUUGAGAUCGGGCGUUCGACUCGCCCCCGGGAAAUUUUUUCCUCGAGCAA [C1G A31U G88A]	≤ 0.026
CUCCCGGUAGCCAAGUUGGUUUAAGGUGCAAGACUUUAAUUUAUCACUACGAAAUCUUGAGAUCGGGCGUUCGACUCGCCCCCGGGAGAUUUUUUCCUCGAGCAA [U4C C27U]	0.792
CUCUCGGUAGCCAGGUUGGUUUAAGGCGCAGGACUUUAAUUUAUCACUACGAAAUCUUGAGAUCGGGCGUUCGACUCGCCCCCGGGAGAUUUUUUCCUCGAGCAA [A14G A31G]	0.0611
CUCUCGGUAGCCAAGUUGGUUUAAGGCGCAAGUCUUUAAUUUAUCACUACGAAAUCCUGAGGUCGGGCGUUCGACUCGCCCCCGGGAGAUUUUUUCCUCGAGCAA [A33U U57C A62G]	≤ 0.026
CUCGCGGUAGCCAAGUUGGUUUAAGGCGCAAGACUUUAAUUUAUCACUACGAAAUCUUGAGAUCGGGCGUUGGACUCGCCCCCGGGAGAUUUUUUCCUCGAGCAA [U4G C72G]	0.0909
CUCUUGGUAGCCCAGUUGGUUUAAGGCGCAAGACUUUAAUUUAUCACUACGAAAUCUUGAGAUCGGGCGUUCGACUCGCCCCCGGGAGAUUUUUUCCUCGAGCAA [C5U A13C]	0.0679
CUCUCGGUAGCCAAGUUGGUUUAAGGCGGAAGACUUUAAUUUAUCACUACGAAAUCUAGAGAUCGGGCGUUCGACUCGCCCCCGGGAGAUUUUUUCCUCGAGCAA [C29G U58A]	≤ 0.026
CUCUCGGUAGCCAAGUUGGUUUAAGGCGCAAGACUUUAAUUUAUCACUACGAAAUCUUGAGAACGGACGUUCGACUCGCCCCCGGGAGAUUUUUUCCUCGAGCAA [U63A G67A]	≤ 0.026
CUCUCGGUAGCCAAGUUGGUUUAAGGCGCAAGACUUUAAUUUAUCACUACGAAAUCUUGCGUUCGGGCGUUCGACUCGCCCCCGGGAGAUUUUUUCCUCGAGCAA [A60C A62U]	0.0785

Variant	nonsense suppression
CUCGCGGUAGCCAAGUUGGCUUAAGGCGCAAGGCUUUAAUUUAUCACUACGAAAUCUUGAGAUCGGGCGUUCGACUCGCCCCCGGGAGAUUUUUUCCUCGAGCAA [U4G U20C A33G]	0.0309
CUCUCGGUAGCCAAGUUGGAUUAAGGCGCAAGACUUUAAUUUAUCACUACGAAAUCUUGAGAUCGGGCGUACGACUCGCCCCCGGGAGAUUUUUUCCUCGAGCAA [U20A U71A]	≤ 0.026
CUCUCGGUAGCCAAGUUGGUUUAAGGCGCAUGACUUUAAUUUAUCACUACGAAAUCUUGCGAUCGCGCGAUCGACUCGCCCCCGAGAGAUUUUUUCCUCGAGCAA [A31U A60C G66C U70A G85A]	≤ 0.026
CUCUCGGUAGCCAAGUUGGUUUAAGGCGCAAGACUUUAAUUUAUCACUACGAACUCUUGAGAUCGGGCGUUCGACUCGCUCCCGGGAGAUUUUUUCCUCGAGCAA [A54C C80U]	0.194
CUCUCGGUACCCAACUUGGUUUAAGGCGCAAUACUUUAAUUUAUCACUACGAAAUCUUGAGAACGGGCGUUCGACUCGCCCCCGGGAGAUUUUUUCCUCGAGCAA [G10C G15C G32U U63A]	≤ 0.026
CUCUCGGUAGCCAAGUUGGUUUAAGGCGCAAGACUUUAAUUUAUCACUACGAAAUCUUGACAUCGGGCGUUGGACUCGCCCCCGGGAGAUUUUUUCCUCGAGCAA [G61C C72G]	0.0291
CUCUCGGUAGCCAAGUUGGUUUAAGGCGCAAGACUUUAAUUUAUCACUACGAAAUCUUGAAAUCGGGCCUUCGACUCGCCCCCGGGAGAUUUUUUCCUCGAGCAA [G61A G69C]	0.0625
CUCUCGGUAGCCAAGUUGGUUUAAGGCGCAAGCCUUUAAUUUAUCACUACGAAAUCGUGAGAUGGGGCGUUCGACUCGCCCCCGGGAGAUUUUUUCCUCGAGCAA [A33C U57G C64G]	≤ 0.026
CUCUCGGUAGCCAAGUUGGUUUAAGGCGCAAGACCUUAAUUUAUCACUACGAAAUCUUGAGAUCGGGCGUUCAACUCGCCCCCGGGAGAUUUUUUCCUCGAGCAA [U35C G73A]	≤ 0.026
CUCUCGGUAGCCAAGUUGGUUUAAGGCGGAAAACUUUAAUUUAUCACUACGAAAUCUUGAGAUCGGUCGUUCGAAUCGCCCCCGGGAGAUUUUUUCCUCGAGCAA [C29G G32A G67U C75A]	≤ 0.026
CUCUCGGUAGCCAUGUUGGUUUAAGGCGCAAGACUUUAAUUUAUCACUACGAAAUCUUGAGAUCGGGCGUUCGACUCGCCCCCGUGAUAUUUUUUCCUCGAGCAA [A14U G85U G88U]	≤ 0.026
CUCUCGGUAGCGAAGUUGGUUUAAGGCGCAAGUCUUUAAUUUAUCACUACGAAACCUUGAGAUCGGGCGUUAAACCCGCCCCCGGGAGAUUUUUUCCUCGAGCAA [C12G A33U U55C C72A G73A U76C]	≤ 0.026
CUCUCGGUAGCCAAGUUGGUUUAAGGCGCAAGACUUUAAUUUAUCACUACGAAAUCUUGAGAUCGGGCGUUCGACUCGCCCCUGGGGGAUUUUUUCCUCGAGCAA [C83U A87G]	0.0621
CUCUCGGUAGCCAAGUUGGUUUAAGGCGCAAGACUUUAAUUUAUCACUACGAAAUCUUGAGAUCGGGCGAUCGACGCGCCCCCGGGAGAUUUUUUCCUCGAGCAA [U70A U76G]	0.183
CUCUCGAUAGCCAAGUUGGUUUAUGGCGCAAGACUUUAAUUUAUCACUACGAAAUCUUGAGAUCGGGCGUUCGAUUCCCCCCCGGGAGAUUUUUUCCUCGAGCAA [G7A A24U C75U G78C]	≤ 0.026
CUCUCGGUAGCCAAGUUGGUUUAAGACGCACGACUUUAAUUUAUCACUACGAAAUCUUGAGAUCGGGCGUUCGACUCGCCCCCGGGAGAUUUUUUCCUCGAGCAA [G26A A31C]	≤ 0.026
CUCUCGGUAGCUAAGUUGGUUUAACGCGCAAGACUUUAAUUUAUCACUACGAAAUCUUGAGAUCGGGCGUUCGACUCGCCCCCGGGAGAUUUUUUCCUCGAGCAA [C12U G25C]	0.184
UUCUCGGUAGCCAAGUUGGUUUAAGGCGCAAGACUUUAAUUUAUCACUACGAAUUCUUGAGAUCGGGCGUUCGACUCGCCCCCGGGAAAUUUUUUCCUCGAGCAA [C1U A54U G88A]	0.209
CUCUCGGUAGCCAAGUUGGUUGAAGGCGCAAGACUUUAAUUUAUCACUACGAAAUCUUGAGAUCGGGCGUUCGAAUCGCCCCCGGGAGAUUUUUUCCUCGAGCAA [U22G C75A]	0.927
CUCUCGGUUGCCAAGUUGGUUUAAGGCGCAAGACUUUAAUUUAUCACUACGAAAUCUUGAAAUCGGGCGUUCGACUCGCCCCCGGGAGAUUUUUUCCUCGAGCAA [A9U G61A]	0.195
CUCUCGGUUGCCAAGUUGGUUUAAGGCACAAGACUUUAAUUUAUCACUACGAAAUCUUGAGAUCGGGCGUUCGAUUCGCCCCCGGGAGAUUUUUUCCUCGAGCAA [A9U G28A C75U]	0.0978
CUCUCGGUAGCCAAGUUGGUUUAAGGCGCAAGACUUUAAUUUAUCACUACGAAAUCUGAAGAUCGGGCGUUCGACUCGCUCCCGGUAGAUUUUUUCCUCGAGCAA [U58G G59A C80U G86U]	≤ 0.026
CUCUCGGUAGCCAAGUUGGUUUAAGGCGGAAGACUUUAAUUUAUCACUACGAAAUCUUGAGAUCGGGCGUUCGACUCGCCCCCGGAAGAUUUUUUCCUCGAGCAA [C29G G86A]	≤ 0.026
CUUUCGGUAGCCAAGUUGGUUUAAGGCGCAAGACUUUAAUUUAUCACUACGAAAUCUUGAGAUCGGGCGUUCGACUCGCCCCCGGGAGAUUUUUUCCUCGAGCAA [C3U]	0.739
CUCUCGGUAGCCAAGUUGGCUUAAGGCGCAAGACUUUAAUUUAUCACUACGAAAUCUUGAGAUCGGGCGUUCGACUCGCCCCCGGGGGAUUUUUUCCUCGAGCAA [U20C A87G]	0.213
CUCUCGGUAGCCAAGUCGGUUUAAGGCUCCAGACUUUAAUUUAUCACUACGAAAUCUUGAGAUCGGGCGUUCGACUCGCCCCCGGGAGAUUUUUUCCUCGAGCAA [U17C G28U A30C]	≤ 0.026
CUCUCGAUAGCCAAGUUGGUUUCAGGCGCAAGACUUUAAUUUAUCACUACGAAAUGUUGAGAUCGGGCGUUCGACUCGCCCCCGGGAGAUUUUUUCCUCGAGCAA [G7A A23C C56G]	≤ 0.026
